Compound activity: PubChem, several laboratories
In the library only some 4.9% were active in any assay of this set; here they are far more common.
STAT1 act-1: STAT1 signaling activation. NIH 3T3 STAT1-luciferase reporter, IFN-gamma, luminescence; 100% = IFN-gamma alone, no compound. activation (% of control), % at 5.5 µM. actives 2.6% (n = 200,000);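 active = activation above the screen-wide mean activation plus 3 SD, cut at about 130% in these data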
NF-kB expr up: raises NF-kB expression in human neuronal cells | actives 1.6% (n = 190,000) | NF-kB reporter expression; active compounds read high | fold change at 12.5 µM; in the data active = fold change above about 3.3
STAT3 blocker: STAT3 signaling inhibition | U3A cells, IL-6 STAT3-luciferase reporter, luminescence; host cell line lacks STAT1 | inhibition, % at 5.5 µM | actives 0.89% (n = 190,000) | AID 862;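 active = inhibition above the mean inhibition across all screened compounds plus 3 SD, cut at about 44% in these data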
APP 5'UTR act: APP 5'UTR luciferase reporter activation; SH-SY5Y APP 5'UTR luciferase reporter, luminescence; zero percent = DMSO vehicle wells; activation, % at 2 µM; actives 1% (n = 190,000); AID 1276;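 active = activation above a set limit, based on mean plus 3 SD of controls, cut at about 140% in these data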
STAT3 act-1: activators of IL-6 induced STAT3 signaling; activation (% of control), % at 5.6 µM; actives 0.91% (n = 190,000); U3A cells, IL-6 STAT3-luciferase reporter, luminescence; 100% = signal with IL-6 EC80 alone; AID 871;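 active = activation above the screen-wide mean of compound activation plus 3 SD, cut at about 130% in these data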
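system = STAT3-luciferase reporter U3A cells | reagent = IL-6 stimulus at 33 ng/mL final | timing = 1 h compound pre-exposure, 6 h IL-6 stimulation, 37 °C | measured by = luminescence | evaluation = % activation versus median of IL-6-stimulated wells | control set = IL-6-only wells as 100% reference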
STAT1 inh: reduces IFN-gamma driven STAT1 reporter signal; NIH 3T3 STAT1-luciferase reporter, luminescence; inhibition, % at 5.5 µM; actives 0.35% (n = 200,000); AID 920;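 active = inhibition above a set limit, the mean inhibition across all tested compounds plus 3 SD, cut at about 34% in these data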
STAT3 act-2: STAT3 activation, confirmation assay | shares compounds with STAT3 act-1 | U3A STAT3-luciferase reporter, IL-6 potentiation, luminescence; U3A cells lack STAT1; 100 means same as IL-6 alone | potentiation (% of control), % at 5.7 µM | actives 64% (n = 1,200);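 active = percent activation of the STAT3 luciferase reporter above a set limit taken from the earlier primary screen, cut at about 130% in these data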
NFkB act STAT3ct: activates NF-kappaB, counter-screen to STAT3 activators; activation (% of control), % at 5.7 µM; shares compounds with STAT3 act-1; AID 1309; actives 11% (n = 1,200); human cells, NF-kappaB reporter activation; in the data active = activation above about 120%;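 note: reporter induced by TNF-alpha stimulation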
STAT1 act-2: STAT1 activation in STAT3 activator counter-screen; shares compounds with STAT3 act-1; NIH 3T3 STAT1-luciferase reporter, IFN-gamma, luminescence; activation (% of control), % at 5.7 µM; actives 13% (n = 1,200); AID 1318;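 active = activation above the solvent-only control well mean plus 3 SD, set per screening run, cut at about 120% in these data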
Hits are given with their value; 0 = inactive; - = not tested or not shown.

SMILES | STAT1 act-1 | NF-kB expr up | STAT3 blocker | APP 5'UTR act | STAT3 act-1 | STAT1 inh | STAT3 act-2 | NFkB act STAT3ct | STAT1 act-2
CC(C)(C)NC(=O)COC(=O)c1cc(S(=O)(=O)N2CCCCC2)ccc1N1CCOCC1 | 0 | 0 | 0 | 0 | 0 | 0 | - | - | -
Cc1ccc(C2=NN=C(NC(=O)CSc3nncn3C)SC2)cc1 | 0 | 0 | 0 | 0 | 0 | 0 | - | - | -
CN1N=C(C(=O)N2CCc3c([nH]c4ccccc34)C2c2ccccc2Cl)CCC1=O (stereo not drawn) | 0 | 0 | 0 | 0 | 156.2 | 0 | 177.9 | 121.4 | 122.6
COCCNc1nc(C)c(C(C)=O)s1 | 0 | 0 | 0 | 0 | 0 | 0 | - | - | -
Cc1cc(SCC(=O)c2cc3ccccc3o2)nc2ccccc12 | 0 | 0 | 0 | 0 | 146 | 0 | 150 | 0 | 0
O=C(NC(=S)Nc1nc2c(s1)CCCC2)c1ccccc1 | 0 | 0 | 0 | 191 | 148 | 0 | 206 | 142 | 200
Nc1nc(NCc2cccs2)nn1-c1ccccc1 | 0 | - | 0 | 0 | 0 | 0 | - | - | -
O=c1nc2ccccc2c2n1CC(CN1CCN(C(c3ccccc3)c3ccccc3)CC1)N2 (stereo not drawn) | 0 | 0 | 0 | 0 | 0 | 0 | - | - | -
Nc1ccc2nc(-c3cccnc3)[nH]c2c1 | 0 | 0 | 0 | - | 0 | 0 | - | - | -
CS(=O)(=O)N(CC(=O)NCCSc1ccccn1)c1cccc2ccccc12 | 0 | 0 | 0 | 0 | 0 | 0 | - | - | -
COc1ccc(C(=O)N/N=C(/C)c2cccc(NC(=O)C(F)(F)F)c2)cc1 | 0 | 0 | 0 | 0 | 0 | 0 | - | - | -
CC1=NOC(=O)/C1=C\c1ccc(-c2cccc(Cl)c2)o1 | 0 | 0 | 0 | 0 | 137 | 0 | 0 | 0 | 0
Cc1ccc(NC(=S)Nc2ccc(C(C)C)cc2)cc1S(=O)(=O)N1CCCCCC1 | 0 | 0 | 0 | 0 | 0 | 0 | - | - | -
CC(=O)Nc1c(C(=O)O)oc2ccc(Cl)cc12 | 0 | 0 | 0 | 0 | 140 | 0 | 0 | 0 | 0
Cc1cc(C(=O)CSc2nnnn2-c2ccc(O)cc2)c(C)n1Cc1ccc2c(c1)OCO2 | 0 | 0 | 0 | 0 | 0 | 0 | - | - | -
CCNC(=O)CSc1nnc(-c2cccs2)o1 | 0 | 0 | 0 | 0 | 0 | 0 | - | - | -
CC(C)OP(=O)(OC(C)C)C1(O)C(=O)Nc2ccccc21 (stereo not drawn) | 0 | 0 | 0 | 0 | 0 | 0 | - | - | -
Cc1ccccc1NC(=S)N(C)Cc1cn(C)c2ccccc12 | 0 | 0 | 0 | 0 | 0 | 0 | - | - | -
CCOc1ccccc1-c1nnc(SCC(=O)NC2CC3CCC2C3)n1CC (stereo not drawn) | 0 | 0 | 0 | 0 | 160 | 0 | 169 | 127 | 162
C/C(=N/NC(=O)c1cccs1)c1ccc(N2CCOCC2)cc1 | 0 | 0 | 0 | 0 | 0 | 0 | - | - | -
Cc1ccc(C2=Nc3ccccc3NC(C)(c3ccc(C)o3)C2)o1 (stereo not drawn) | 0 | 0 | 0 | 0 | 138 | 0 | 0 | 0 | 0
Cc1[nH]n(-c2ccccc2)c(=O)c1N=Nc1ccccc1O | 0 | 0 | 0 | 0 | 167.6 | 0 | 171.0 | 0 | 123.4
O=C(N/N=C/c1ccc(Br)cc1)c1ccccc1-n1cccc1 | 0 | 0 | 0 | 0 | 148 | 0 | 0 | 0 | 0
O=C(N/N=C/c1ccc(F)c(F)c1)c1cc2c(s1)-c1ccccc1CC2 | 0 | 0 | 0 | 0 | 0 | 0 | - | - | -
CC(C)C(=O)N1CCN(c2ccccc2NC(=O)c2ccc(C#N)cc2F)CC1 | 0 | 0 | 0 | 0 | 137 | 0 | 138 | 0 | 0
SMILES | STAT1 act-1 | NF-kB expr up | STAT3 blocker | APP 5'UTR act | STAT3 act-1 | STAT1 inh | STAT3 act-2 | NFkB act STAT3ct | STAT1 act-2
O=S(=O)(Nc1nc2ccccc2nc1N1CCc2ccccc2C1)c1ccc(Cl)cc1 | 0 | 0 | 0 | 0 | 136.3 | 0 | 0 | 0 | 0
COc1ccc(C(=O)Nc2ccccc2C(=O)NC(Cc2c[nH]c3ccccc23)C(=O)O)cc1 (stereo not drawn) | 0 | 0 | 0 | 0 | 137.7 | 0 | 0 | 0 | 0
O=C(O)C(Cc1cc2ccccc2[nH]1)N1C(=O)C2CC=C(Cl)CC2C1=O (stereo not drawn) | 0 | 0 | 0 | 0 | 142 | 0 | 135 | 0 | 0
O=c1c2ccccc2nc2ccc(N3CCOCC3)nn12 | 0 | 0 | 0 | 0 | 0 | 0 | - | - | -
Cc1cccc2c1NC(=O)/C2=C\C(=O)c1cccs1 | 0 | 0 | 0 | 0 | 147.5 | 0 | 136.3 | 0 | 0
O=C(c1cc[n+]([O-])cc1)N1CCc2c([nH]c3ccccc23)C1c1ccccc1Cl (stereo not drawn) | 0 | 0 | 0 | 0 | 176.5 | 0 | 155.0 | 0 | 0
CC1=C(C(=O)OC2CCCC2)C(c2coc3ccccc3c2=O)C2=C(CCCC2=O)N1 (stereo not drawn) | 0 | 0 | 0 | 0 | 137 | 0 | 0 | 0 | 0
COC(=O)c1[nH]c2ccc(F)cc2c1NS(=O)(=O)c1ccc(OC)cc1OC | 0 | 0 | 0 | 0 | 143 | 0 | 0 | 0 | 0
CCOc1ccc(-n2c(N)c(-c3nc4ccccc4[nH]3)sc2=S)cc1 | 0 | 0 | 0 | 0 | 0 | 0 | - | - | -
CCN(CC)S(=O)(=O)c1ccc(-c2nnc3sc4cccc(C)c4n23)cc1 | 0 | 0 | 0 | 0 | 147.8 | 0 | 159.8 | 0 | 0
CCC(C)c1ccc(O)c(NC(=O)c2cccnc2)c1 (stereo not drawn) | 0 | 0 | 0 | 0 | 0 | 0 | - | - | -
CCOc1ccc(CN2CCN(Cc3cnc(-c4ccccc4)s3)CC2CCO)cc1 (stereo not drawn) | 0 | 0 | 0 | 0 | 0 | 0 | - | - | -
CCOC(=O)Cc1cc(=O)[nH]c(/N=C(\N)Nc2ccc(C)cc2C)n1 | 0 | 0 | 0 | 0 | 136 | 0 | 0 | 0 | 0
N#Cc1sc2nc3c(cc2c1N)CCCC3 | 0 | 0 | 0 | 0 | 0 | 0 | - | - | -
CCOc1ccc(Nc2cc(C)nc(N3CCOCC3)n2)cc1 | 0 | 0 | 0 | 0 | 0 | 0 | - | - | -
CCOc1ccccc1-c1nc2c(C(C)(C)C)nn(C)c2c(=O)[nH]1 | 0 | 0 | 0 | 0 | 0 | 0 | - | - | -
COc1ccc(N=Nc2[nH]c3ccc(C)cc3c2O)cc1 | 0 | 0 | 0 | 0 | 0 | 0 | - | - | -
CCn1c(SCc2nc3ccccc3s2)nnc1-c1ccccc1 | 0 | 0 | 0 | 0 | 171 | 0 | 145 | 0 | 134
COc1cc(NC(=O)c2ccccc2)c(OC)cc1Cl | 0 | 0 | 0 | 0 | 150 | 0 | 143 | 0 | 0
CCn1c(=O)c(C(=O)NCCc2ccccc2)c(O)c2ccccc21 | 0 | 0 | 0 | 0 | 137 | 0 | 134 | 0 | 0
